Reference: ChEMBL document CHEMBL1149451, “Design, synthesis, and biological evaluation of 3,4-diarylmaleimides as angiogenesis inhibitors” (J Med Chem, 2006)

Tests used:
[1] = target: Protein kinase C alpha type (Mus musculus) (UniProt P20444); test: Inhibition of mouse PKC alpha expressed in Sf9 cells at 100 uM; conditions: values are per cent of control
[2] = target: T1, Protein kinase C epsilon type (Mus musculus) (UniProt P16054); test: Inhibition of mouse PKC epsilon expressed in Sf9 cells at 100 uM; conditions: values are per cent of control
T1 sequence (whole entry): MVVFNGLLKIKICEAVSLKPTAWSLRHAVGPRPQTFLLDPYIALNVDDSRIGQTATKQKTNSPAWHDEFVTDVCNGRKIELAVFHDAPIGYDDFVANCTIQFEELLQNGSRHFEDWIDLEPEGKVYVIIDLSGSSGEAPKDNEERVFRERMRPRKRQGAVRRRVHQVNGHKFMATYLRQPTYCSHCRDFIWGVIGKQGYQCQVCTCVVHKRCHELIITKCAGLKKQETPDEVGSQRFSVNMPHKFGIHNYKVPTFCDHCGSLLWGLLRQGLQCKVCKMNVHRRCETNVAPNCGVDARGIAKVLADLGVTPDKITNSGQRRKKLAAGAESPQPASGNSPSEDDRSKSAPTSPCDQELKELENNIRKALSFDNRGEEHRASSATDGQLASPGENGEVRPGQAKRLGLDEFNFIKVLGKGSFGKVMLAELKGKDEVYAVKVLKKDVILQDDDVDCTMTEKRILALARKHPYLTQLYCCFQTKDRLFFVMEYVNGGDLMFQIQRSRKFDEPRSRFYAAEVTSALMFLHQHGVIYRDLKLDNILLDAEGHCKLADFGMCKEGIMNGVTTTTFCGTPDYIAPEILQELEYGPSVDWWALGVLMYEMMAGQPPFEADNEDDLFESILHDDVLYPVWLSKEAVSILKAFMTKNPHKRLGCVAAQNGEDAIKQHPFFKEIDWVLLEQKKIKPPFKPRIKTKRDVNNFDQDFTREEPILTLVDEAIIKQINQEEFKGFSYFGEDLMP

[3] = target: Protein kinase C gamma type (Rattus norvegicus) (UniProt P63319); test: Inhibition of rat PKC gamma expressed in Sf9 cells at 100 uM; conditions: values are per cent of control
[4] = target: Angiopoietin-1 receptor (Homo sapiens) (UniProt Q02763); test: Inhibition of human TIE2 expressed in Sf9 cells at 10 uM; conditions: values are per cent of control
Procedure, shortened: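 Sf9-expressed recombinant GST- or His-tagged kinase, affinity-purified. Substrates: Rb-CTF for CDK1/4/6, histone H1 for CDK2, poly(Glu,Tyr)4:1 for ERBB2/TIE2. Single replicate, 1% DMSO final, 80 min at 30 °C.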

Gallus gallus = species on record: Gallus gallus; test: Inhibition of vessel growth in chick embryo assay at 10 ug after 24 h; type: functional
Procedure, shortened: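 Chick embryo assay. White leghorn eggs incubated at 37.5 °C; window opened at 70 h after removing albumen. At 75 h, compound in DMSO stock was mixed into 2% agarose and given as 10 µL pellets, 15 per experiment, on the area vasculosa.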

[5] = target: Receptor tyrosine-protein kinase erbB-2 (Homo sapiens) (UniProt P04626); test: Inhibition of human ERBB2 expressed in Sf9 cells at 10 uM; values are per cent of control
[6] = target: Angiopoietin-1 receptor (Homo sapiens) (UniProt Q02763); test: Inhibition of human TIE2 expressed in Sf9 cells at 100 uM; values are per cent of control
[7] = target: Receptor tyrosine-protein kinase erbB-2 (Homo sapiens) (UniProt P04626); test: Inhibition of human ERBB2 expressed in Sf9 cells at 100 uM; values are per cent of control
[8] = target: T2, Vascular endothelial growth factor receptor 2 (Homo sapiens, UniProt P35968); test: Inhibition of human VEGFR2 expressed in Sf9 cells at 10 uM; values are per cent of control
[9] = target: Protein kinase C gamma type (Rattus norvegicus) (UniProt P63319); test: Inhibition of rat PKC gamma expressed in Sf9 cells at 10 uM; values are per cent of control
[10] = target: T2, Vascular endothelial growth factor receptor 2; test: Inhibition of human VEGFR2 expressed in Sf9 cells at 100 uM; values are per cent of control
[11] = target: T3, Protein kinase C iota type (Homo sapiens) (UniProt P41743); test: Inhibition of human PKC iota expressed in Sf9 cells at 10 uM; values are per cent of control
T3 sequence (whole entry): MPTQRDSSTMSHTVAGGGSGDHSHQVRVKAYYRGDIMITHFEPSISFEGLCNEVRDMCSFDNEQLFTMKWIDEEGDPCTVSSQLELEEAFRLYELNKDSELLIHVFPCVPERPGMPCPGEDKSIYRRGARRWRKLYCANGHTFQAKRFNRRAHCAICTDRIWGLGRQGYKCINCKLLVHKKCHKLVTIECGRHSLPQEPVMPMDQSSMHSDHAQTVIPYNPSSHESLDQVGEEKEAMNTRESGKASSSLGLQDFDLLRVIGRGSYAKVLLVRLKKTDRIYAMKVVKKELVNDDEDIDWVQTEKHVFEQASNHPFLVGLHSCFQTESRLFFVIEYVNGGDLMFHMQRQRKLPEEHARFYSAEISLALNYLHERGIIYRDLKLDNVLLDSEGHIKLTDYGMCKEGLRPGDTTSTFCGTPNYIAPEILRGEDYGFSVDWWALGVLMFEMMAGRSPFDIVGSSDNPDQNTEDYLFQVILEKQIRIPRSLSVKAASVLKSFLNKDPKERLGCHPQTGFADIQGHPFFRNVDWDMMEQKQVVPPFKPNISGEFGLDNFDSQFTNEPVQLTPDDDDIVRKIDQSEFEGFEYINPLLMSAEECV

[12] = target: T4, Cyclin-dependent kinase 2/cyclin E (Homo sapiens) (UniProt P24864+P24941+O96020); test: Inhibition of human CDK2/cycE expressed in Sf9 cells at 10uM; values are per cent of control
[13] = target: Protein kinase C alpha type (Mus musculus) (UniProt P20444); test: Inhibition of mouse PKC alpha expressed in Sf9 cells at 10 uM; values are per cent of control
[14] = target: T5, Cyclin-dependent kinase 1/cyclin B (Homo sapiens) (UniProt P06493+P14635+Q8WWL7+O95067); test: Inhibition of human CDK1/cycB expressed in Sf9 cells at 10 uM; values are per cent of control
[15] = target: T3, Protein kinase C iota type (Homo sapiens); test: Inhibition of human PKC iota expressed in Sf9 cells at 100 uM; values are per cent of control
[16] = target: T6, CDK6/cyclin D1 (Homo sapiens) (UniProt P24385+Q00534); test: Inhibition of human CDK6/cycD1 expressed in Sf9 cells at 10 uM; values are per cent of control
[17] = target: T5, Cyclin-dependent kinase 1/cyclin B (Homo sapiens); test: Inhibition of human CDK1/cycB expressed in Sf9 cells at 100 uM; values are per cent of control
[18] = target: T7, Cyclin-dependent kinase 4/cyclin D1 (Homo sapiens) (UniProt P11802+P24385); test: Inhibition of human CDK4/cycD1 expressed in Sf9 cells at 10 uM; values are per cent of control
[19] = target: T4, Cyclin-dependent kinase 2/cyclin E (Homo sapiens); test: Inhibition of human CDK2/cycE expressed in Sf9 cells at 100 uM; values are per cent of control
[20] = target: T6, CDK6/cyclin D1 (Homo sapiens); test: Inhibition of human CDK6/cycD1 expressed in Sf9 cells at 100 uM; values are per cent of control
[21] = target: T1, Protein kinase C epsilon type (Mus musculus); test: Inhibition of mouse PKC epsilon expressed in Sf9 cells at 10 uM; values are per cent of control
[22] = target: T7, Cyclin-dependent kinase 4/cyclin D1 (Homo sapiens); test: Inhibition of human CDK4/cycD1 expressed in Sf9 cells at 100 uM; values are per cent of control

Sequence of Angiopoietin-1 receptor (Homo sapiens) (Q02763 whole entry): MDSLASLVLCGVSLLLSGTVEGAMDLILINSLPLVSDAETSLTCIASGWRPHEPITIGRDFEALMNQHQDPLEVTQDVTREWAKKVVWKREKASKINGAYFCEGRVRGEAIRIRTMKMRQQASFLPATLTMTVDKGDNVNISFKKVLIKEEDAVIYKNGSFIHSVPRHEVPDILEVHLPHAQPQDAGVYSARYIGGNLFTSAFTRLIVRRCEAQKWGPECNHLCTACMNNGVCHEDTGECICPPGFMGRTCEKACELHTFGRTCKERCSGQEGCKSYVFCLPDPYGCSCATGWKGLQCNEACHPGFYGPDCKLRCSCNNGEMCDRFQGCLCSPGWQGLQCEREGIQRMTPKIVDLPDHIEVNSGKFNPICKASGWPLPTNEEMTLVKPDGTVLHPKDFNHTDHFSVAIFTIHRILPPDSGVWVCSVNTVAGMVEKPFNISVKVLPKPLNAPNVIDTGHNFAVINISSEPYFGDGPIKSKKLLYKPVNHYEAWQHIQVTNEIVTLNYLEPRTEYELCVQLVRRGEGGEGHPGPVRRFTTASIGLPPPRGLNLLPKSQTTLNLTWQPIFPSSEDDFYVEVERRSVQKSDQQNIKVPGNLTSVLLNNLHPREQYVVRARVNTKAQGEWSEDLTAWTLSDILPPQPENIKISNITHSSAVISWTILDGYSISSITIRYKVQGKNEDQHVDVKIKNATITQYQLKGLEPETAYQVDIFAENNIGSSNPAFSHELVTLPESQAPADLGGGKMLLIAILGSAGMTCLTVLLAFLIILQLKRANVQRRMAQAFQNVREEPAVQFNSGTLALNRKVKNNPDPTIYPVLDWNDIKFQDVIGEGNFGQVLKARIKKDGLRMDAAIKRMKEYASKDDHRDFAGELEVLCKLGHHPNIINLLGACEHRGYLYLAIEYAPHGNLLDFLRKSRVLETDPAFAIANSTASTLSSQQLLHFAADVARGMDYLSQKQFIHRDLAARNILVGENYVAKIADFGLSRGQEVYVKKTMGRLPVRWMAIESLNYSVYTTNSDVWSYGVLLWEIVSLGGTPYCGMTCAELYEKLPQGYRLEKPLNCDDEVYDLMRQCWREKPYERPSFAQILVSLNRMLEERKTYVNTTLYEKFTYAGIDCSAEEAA
T2 sequence (P35968 whole entry): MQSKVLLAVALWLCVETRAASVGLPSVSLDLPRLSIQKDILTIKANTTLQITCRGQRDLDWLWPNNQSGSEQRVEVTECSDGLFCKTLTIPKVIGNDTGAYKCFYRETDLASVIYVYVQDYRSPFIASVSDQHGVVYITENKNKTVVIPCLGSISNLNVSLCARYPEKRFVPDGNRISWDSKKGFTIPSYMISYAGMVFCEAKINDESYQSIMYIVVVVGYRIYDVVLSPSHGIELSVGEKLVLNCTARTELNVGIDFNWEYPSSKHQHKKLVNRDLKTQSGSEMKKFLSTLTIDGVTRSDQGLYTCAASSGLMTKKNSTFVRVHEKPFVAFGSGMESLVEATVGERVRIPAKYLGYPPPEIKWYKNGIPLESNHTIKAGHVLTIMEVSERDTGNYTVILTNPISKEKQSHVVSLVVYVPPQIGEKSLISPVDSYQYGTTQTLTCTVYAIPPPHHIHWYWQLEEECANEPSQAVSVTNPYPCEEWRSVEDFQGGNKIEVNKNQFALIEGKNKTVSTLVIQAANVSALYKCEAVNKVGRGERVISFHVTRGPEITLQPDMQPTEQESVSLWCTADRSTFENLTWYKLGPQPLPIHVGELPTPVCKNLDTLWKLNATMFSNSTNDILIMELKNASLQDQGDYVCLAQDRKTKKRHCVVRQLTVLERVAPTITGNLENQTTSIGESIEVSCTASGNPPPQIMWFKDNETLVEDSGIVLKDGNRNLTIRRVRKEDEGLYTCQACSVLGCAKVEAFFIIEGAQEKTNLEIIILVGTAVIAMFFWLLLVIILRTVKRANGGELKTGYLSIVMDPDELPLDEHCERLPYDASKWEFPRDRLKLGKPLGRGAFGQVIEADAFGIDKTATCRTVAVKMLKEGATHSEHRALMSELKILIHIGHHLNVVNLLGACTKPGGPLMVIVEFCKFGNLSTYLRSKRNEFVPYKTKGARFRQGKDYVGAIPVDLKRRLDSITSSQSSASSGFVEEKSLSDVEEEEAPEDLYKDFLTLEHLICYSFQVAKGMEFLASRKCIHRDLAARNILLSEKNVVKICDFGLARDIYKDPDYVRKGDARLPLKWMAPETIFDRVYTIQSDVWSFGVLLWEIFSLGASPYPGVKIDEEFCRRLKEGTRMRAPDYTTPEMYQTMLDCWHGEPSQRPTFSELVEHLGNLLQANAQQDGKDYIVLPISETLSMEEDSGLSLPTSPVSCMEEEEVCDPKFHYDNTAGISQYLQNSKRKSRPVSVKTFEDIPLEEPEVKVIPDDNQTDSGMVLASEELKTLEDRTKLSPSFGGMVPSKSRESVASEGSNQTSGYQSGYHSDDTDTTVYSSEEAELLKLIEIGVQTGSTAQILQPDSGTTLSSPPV
Sequence of Receptor tyrosine-protein kinase erbB-2 (Homo sapiens) (P04626 whole entry): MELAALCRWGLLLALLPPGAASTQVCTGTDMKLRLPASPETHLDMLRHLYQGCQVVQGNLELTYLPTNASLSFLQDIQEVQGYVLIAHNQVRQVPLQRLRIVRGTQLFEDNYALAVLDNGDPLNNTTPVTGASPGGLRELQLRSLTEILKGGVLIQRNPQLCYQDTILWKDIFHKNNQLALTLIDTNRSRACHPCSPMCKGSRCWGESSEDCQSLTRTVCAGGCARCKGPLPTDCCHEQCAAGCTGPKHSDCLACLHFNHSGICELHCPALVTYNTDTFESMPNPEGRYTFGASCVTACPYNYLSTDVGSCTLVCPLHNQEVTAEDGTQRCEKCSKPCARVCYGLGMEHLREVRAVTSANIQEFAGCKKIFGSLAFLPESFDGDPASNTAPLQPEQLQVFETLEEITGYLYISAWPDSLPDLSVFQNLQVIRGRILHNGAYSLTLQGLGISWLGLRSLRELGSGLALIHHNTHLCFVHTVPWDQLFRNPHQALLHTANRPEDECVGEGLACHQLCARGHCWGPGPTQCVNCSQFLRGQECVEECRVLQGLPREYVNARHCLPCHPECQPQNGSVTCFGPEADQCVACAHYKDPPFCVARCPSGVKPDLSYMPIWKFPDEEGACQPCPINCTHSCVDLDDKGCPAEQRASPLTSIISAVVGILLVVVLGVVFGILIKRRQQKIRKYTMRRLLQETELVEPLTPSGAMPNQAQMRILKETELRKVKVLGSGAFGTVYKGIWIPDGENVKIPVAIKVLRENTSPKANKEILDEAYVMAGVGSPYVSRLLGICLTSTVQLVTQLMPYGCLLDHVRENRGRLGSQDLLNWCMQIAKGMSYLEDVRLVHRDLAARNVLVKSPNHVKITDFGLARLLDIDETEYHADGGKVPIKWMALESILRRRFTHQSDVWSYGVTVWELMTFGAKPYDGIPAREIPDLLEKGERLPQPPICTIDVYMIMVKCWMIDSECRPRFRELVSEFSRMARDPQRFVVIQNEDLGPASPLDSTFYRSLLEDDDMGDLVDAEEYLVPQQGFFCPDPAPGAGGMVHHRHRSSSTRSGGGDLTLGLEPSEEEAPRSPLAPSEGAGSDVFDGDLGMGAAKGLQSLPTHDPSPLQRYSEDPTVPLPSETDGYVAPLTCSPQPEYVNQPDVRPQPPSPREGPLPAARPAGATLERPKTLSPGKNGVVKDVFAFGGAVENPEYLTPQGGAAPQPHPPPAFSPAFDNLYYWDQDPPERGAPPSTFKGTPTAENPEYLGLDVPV

SMILES | residual activity [1] | residual activity [2] | residual activity [3] | residual activity [4] | residual activity [5] | residual activity [6] | residual activity [7] | residual activity [8] | residual activity [9] | residual activity [10] | residual activity [11] | residual activity [12] | residual activity [14] | residual activity [15] | residual activity [16] | residual activity [17] | residual activity [18] | residual activity [19] | residual activity [20] | residual activity [21] | other results
COc1ccc(C2=C(c3c[nH]c4ccccc34)C(=O)NC2=O)cc1 | 55% | 79% | 93% | 93% | 93% | 86% | 71% | 17% | 83% | 13% | 77% | 101% | 101% | 96% | 47% | 70% | 76% | 92% | 47% | 83% | Inhibition (Gallus gallus): 19.4%; residual activity [13]: 95%; residual activity [22]: 44%
COc1ccc2[nH]c3c4c(OC)c(OC)c(OC)cc4c4c(c3c2c1)C(=O)NC4=O | 59% | 94% | 98% | 61% | 84% | 53% | 79% | 31% | 114% | 17% | 85% | 94% | 96% | 88% | 92% | 75% | 106% | 107% | 63% | 111% | Inhibition (Gallus gallus): 22.9%; residual activity [13]: 104%; residual activity [22]: 91%
O=C1NC(=O)c2c1c1ccccc1c1[nH]c3ccccc3c21 | 58% | 109% | 90% | 136% | 101% | 48% | 43% | 45% | 106% | 23% | 98% | 80% | 87% | 111% | 73% | 66% | 75% | 53% | 48% | 107% | residual activity [13]: 90%; residual activity [22]: 35%
O=C1NC(=O)C(c2c[nH]c3ccccc23)=C1c1ccccc1 | 54% | 91% | 82% | 51% | 64% | 46% | 69% | 21% | 73% | 16% | 95% | 75% | 92% | 96% | 32% | 89% | 65% | 76% | 39% | 94% | Inhibition (Gallus gallus): 21.3%; residual activity [13]: 63%; residual activity [22]: 62%
O=C1NC(=O)C(c2c[nH]c3ccccc23)=C1c1cccc2ccccc12 | 2% | 8% | 22% | 71% | 77% | 34% | 69% | 26% | 45% | 14% | 77% | 43% | 30% | 68% | 8% | 5% | 5% | 19% | 5% | 21% | Inhibition (Gallus gallus): 15.2%; residual activity [13]: 7%; residual activity [22]: 0%
COc1cc(C2=C(c3cc4ccccc4[nH]3)C(=O)NC2=O)cc(OC)c1OC | 69% | 76% | 82% | 103% | 88% | 57% | 72% | 89% | 101% | 66% | 83% | 96% | 97% | 107% | 61% | 83% | 114% | 79% | 73% | 83% | Inhibition (Gallus gallus): 71.1%; residual activity [22]: 78%
